The test system of assay [1] is S. aureus biofilms (UAMS-1). In words: Biofilm killing assay. It counts as cell-based. The following applies: 10 times the MIC, 24 hours, compared with the control. In short, it runs like this:
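Overnight stationary UAMS-1 culture diluted 1:20 in BHI broth and grown 24 h at 37 °C in tissue-culture-treated 96-well plates. Wells PBS-washed twice, then exposed to test compound in fresh medium for 24 h. Washed again, biofilms disrupted by sonication in PBS, serially diluted, and spotted on BHI agar overnight at 37 °C for cfu counts. One-way ANOVA with Dunnett's test.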

The target in assay [2] is T1, S. aureus ClpP (caseinolytic protease) (S. aureus NCTC 8325), Q2G036.
T1 chain: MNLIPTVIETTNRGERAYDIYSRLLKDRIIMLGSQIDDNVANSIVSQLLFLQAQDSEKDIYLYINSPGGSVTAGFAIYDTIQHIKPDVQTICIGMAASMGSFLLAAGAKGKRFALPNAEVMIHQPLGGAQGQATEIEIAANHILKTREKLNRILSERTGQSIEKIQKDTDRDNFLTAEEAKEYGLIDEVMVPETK
Kind of assay: AUC. Conditions: remark: other sources report otherwise.

The target of assay [3] is T1, S. aureus ClpP (caseinolytic protease) …. Kind of assay: crystal structure. Conditions: remark: other sources report otherwise.

Two molecules from PMC6916429 (ACS infectious diseases, 2019) can be followed below.

Several values for one entry are separate records, joined by “and”; a condition that tells them apart may be missing. Identical values can stand only once.

`CO[C@H]1/C=C/O[C@@]2(C)Oc3c(C)c(O)c4c(O)c(c(/C=N/N5CCN(C)CC5)c(O)c4c3C2=O)NC(=O)/C(C)=C\C=C\[C@H](C)[C@H](O)[C@@H](C)[C@@H](O)[C@@H](C)[C@H](OC(C)=O)[C@@H]1C` [rifampin]: the “reduction in growth of mature S. aureus biofilms” value in assay [1] was “limited reduction”.

B1: S. aureus ClpP (caseinolytic protease), Q2G036 1-195 (enzyme)
chain: MNLIPTVIETTNRGERAYDIYSRLLKDRIIMLGSQIDDNVANSIVSQLLFLQAQDSEKDIYLYINSPGGSVTAGFAIYDTIQHIKPDVQTICIGMAASMGSFLLAAGAKGKRFALPNAEVMIHQPLGGAQGQATEIEIAANHILKTREKLNRILSERTGQSIEKIQKDTDRDNFLTAEEAKEYGLIDEVMVPETK
Regarding B1, the stoichiometry N (commonly a count of units in the complex or per binding partner) in assay [2] is 14 and 7; in assay [3] it was 14.
